Measured values taken from PMC4245176 (Journal of Chemical Information and Modeling, 2014).
“Also recorded” adds a separate entry of the source.

Columns and labels:
HIV-1 CA Ile37Ala = HIV-1 CA Ile37Ala (Human immunodeficiency virus type 1 group M subtype B, UniProt P12493, I169A); assay: SPR binding site analysis, mutant CA; conditions: 50 μM compound, equilibrium response normalized to theoretical Rmax
How it was run: (§1)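 Wild-type and Ala-mutant CA were amine-coupled to a GLH chip at 100 μg/mL in sodium acetate pH 4.5, after EDC (0.2 M)/sulfo-NHS (0.05 M) activation for 5 min at 25 °C, then capped with 1 M ethanolamine pH 8.0. Test compound was injected at 100 μL/min with a 2 min association. Rmax assumed 1:1 per surface. Responses from 12 replicate injections per surface were analysed.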

HIV-1 CA Pro38Ala = HIV-1 CA Pro38Ala (Human immunodeficiency virus type 1 group M subtype B, UniProt P12493, P170A); assay: SPR binding site analysis, mutant CA; conditions: 50 μM compound, equilibrium response normalized to theoretical Rmax
How it was run: as §1

HIV-1 CA Lys170Ala = HIV-1 CA Lys170Ala (Human immunodeficiency virus type 1 group M subtype B, UniProt P12493, K302A); assay: SPR binding site analysis, mutant CA; conditions: 50 μM compound, equilibrium response normalized to theoretical Rmax
How it was run: as §1

HIV-1_89BZ167 = assay: PBMC-based HIV-1 replication assay; assay type: cell-based; conditions: HIV-1 replication in primary human PBMCs
How it was run: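 Fresh human PBMCs from HIV-1/HBV-seronegative donors were stimulated with 4 μg/mL PHA for 48–72 h and kept in 20 U/mL rhIL-2. Cells from ≥2 donors were pooled at 5 × 10^4 cells/well and infected with 89BZ167 (subtype B, CXCR4-tropic) at MOI ≅0.1 with nine compound concentrations (triplicate wells) for 7 days. Supernatant RT activity gave infection as % of compound-free control, from which IC50 was derived.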

HIV-1 CA Asn139Ala = HIV-1 CA Asn139Ala (Human immunodeficiency virus type 1 group M subtype B, UniProt P12493, N271A); assay: SPR binding site analysis, mutant CA; conditions: 50 μM compound, equilibrium response normalized to theoretical Rmax
How it was run: as §1

HIV-1 CA Arg173Ala = HIV-1 CA Arg173Ala (Human immunodeficiency virus type 1 group M subtype B, UniProt P12493, R305A); assay: SPR binding site analysis, mutant CA; conditions: 50 μM compound, equilibrium response normalized to theoretical Rmax
How it was run: as §1

HIV-1NL4-3 CA protein = HIV-1NL4-3 CA protein (Human immunodeficiency virus type 1 group M subtype B, UniProt P12493); assay: SPR direct binding to immobilized CA
How it was run: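 CA was amine-coupled at 100 μg/mL in sodium acetate pH 4.5 onto an EDC/sulfo-NHS-activated GLH chip, with a nonspecific-antibody reference surface. A 10 mM DMSO stock of test compound was serially diluted 2-fold to 18.75–300 μM in PBS-T pH 7.4 with 5% DMSO. One-shot kinetics ran at 100 μL/min, 2 min association and 2 min dissociation. Buffer and reference responses were subtracted, and data were fitted to a 1:1 model.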

HIV-1 CA Gln179Ala = HIV-1 CA Gln179Ala (Human immunodeficiency virus type 1 group M subtype B, UniProt P12493, Q311A); assay: SPR binding site analysis, mutant CA; conditions: 50 μM compound, equilibrium response normalized to theoretical Rmax
How it was run: as §1

[1] = tested on: peripheral blood mononuclear cells (PBMCs); assay: MTS cytotoxicity assay in PBMCs; assay type: cell-based, human; conditions: up to the highest test concentration of 100 μM
How it was run: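 Cytotoxicity was read by MTS addition alongside the 7-day HIV-1 infection of pooled PHA/IL-2-stimulated human PBMCs (5 × 10^4 cells/well, nine compound concentrations, triplicate wells). The maximum concentration tested was 100 μM. CC50 is the half-maximal cytotoxic concentration. TI = CC50/IC50, with IC50 taken from the RT-based antiviral readout against 89BZ167.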

HIV-1 CA Ser41Ala = HIV-1 CA Ser41Ala (Human immunodeficiency virus type 1 group M subtype B, UniProt P12493, S173A); assay: SPR binding site analysis, mutant CA; conditions: 50 μM compound, equilibrium response normalized to theoretical Rmax
How it was run: as §1

Compound: O=[N+]([O-])c1cccc(-c2nc3c4cc(I)ccc4c4ccccc4c3[nH]2)c1 [Compound 34, 5-iodo-2-(3-nitrophenyl)-1H-phenanthro[9,10-d]imidazole]
- effect of mutation on compound binding versus wild-type CA (HIV-1 CA Ile37Ala): no effect
- effect of mutation on compound binding versus wild-type CA (HIV-1 CA Pro38Ala): increase the interaction
- effect of mutation on compound binding versus wild-type CA (HIV-1 CA Lys170Ala): loss of favorable interactions; also recorded: major effect
- improvement in antiviral potency over I-XW-053 (compound 1) (HIV-1_89BZ167): 11 fold
- effect of mutation on compound binding versus wild-type CA (HIV-1 CA Asn139Ala): no effect
- effect of mutation on compound binding versus wild-type CA (HIV-1 CA Arg173Ala): increase the interaction
- Kd (HIV-1NL4-3 CA protein): 11.8 ± 4.7 µM
- effect of mutation on compound binding versus wild-type CA (HIV-1 CA Gln179Ala): loss of favorable interactions
- toxicity / viability of PBMCs [1]: no toxicity; also recorded: not toxic
- effect of mutation on compound binding versus wild-type CA (HIV-1 CA Ser41Ala): loss of favorable interactions
